≈ marks a conversion by molar mass, not a printed value. Where a SMILES comes first, the peptide text is derived from it. Bridges are numbered along the chain shown (N, C = ends). [ ]: non-standard residue; d: D form. The star is where a group is joined. NMePhe(4-NMe2) = CN[C@@H](Cc1ccc(N(C)C)cc1)C(=O)O; Pip(4-oxo) = O=C1CCN[C@H](C(=O)O)C1; Picolinoyl(3-OH) = O=C(c1ncccc1O)*; Phg = N[C@H](C(=O)O)c1ccccc1; dAbu = CC[C@@H](N)C(=O)O
Columns and labels:
Format in all cases: functional
[1] = (§1) Antimicrobial activity against Aeromonas hydrophila subsp. hydrophila ATCC 7966 harboring plasmid pEX19Gm by agar dilution method in presence of 64 mg/L efflux pump inhibitor phenylalanine-arginine-beta-naphthylamide
[2] = (§2) Antimicrobial activity against Aeromonas hydrophila subsp. hydrophila ATCC 7966 harboring plasmid pEX19Gm by agar dilution method
Summary of the method: (§3)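 Agar dilution MICs on MH medium, final inoculum about 10^4 CFU per spot. Tested in A. hydrophila ATCC 7966T and E. coli TG1 strains (wild type, ΔaheB::kan or ΔacrAB), each carrying empty pEX19Gm or a pump-encoding plasmid (pEXAheABC, pUCAcrAB). Run at least in triplicate, mode value reported.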

[3] = test system: Escherichia coli; test: Antimicrobial activity against Escherichia coli TG1 harboring plasmid pEX19Gm by agar dilution method; summary of the method: as §3
[4] = test system: Escherichia coli; test: Antimicrobial activity against acrAB-deficient Escherichia coli TG1 harboring AheABC efflux pump by agar dilution method; summary of the method: as §3
[5] = (§4) Antimicrobial activity against aheB deficient kanamycin-resistant Aeromonas hydrophila subsp. hydrophila ATCC 7966 harboring AheABC efflux pump by agar dilution method; summary of the method: as §3
[6] = test system: Escherichia coli; test: Antimicrobial activity against acrAB-deficient Escherichia coli TG1 harboring plasmid pEX19Gm by agar dilution method; summary of the method: as §3
[7] = (§5) Antimicrobial activity against aheB deficient kanamycin-resistant Aeromonas hydrophila subsp. hydrophila ATCC 7966 harboring plasmid pEX19Gm by agar dilution method in presence of 64 mg/L efflux pump inhibitor phenylalanine-arginine-beta-naphthylamide
[8] = (§6) Antimicrobial activity against aheB deficient kanamycin-resistant Aeromonas hydrophila subsp. hydrophila ATCC 7966 harboring plasmid pEX19Gm by agar dilution method; summary of the method: as §3
[9] = (§7) Antimicrobial activity against aheB-deficient kanamycin-resistant Aeromonas hydrophila subsp. hydrophila ATCC 7966 harboring AheABC efflux pump by agar dilution method in presence of 64 mg/L efflux pump inhibitor phenylalanine-arginine-beta-naphthylamide
[10] = test system: Escherichia coli; test: Antimicrobial activity against acrAB-deficient Escherichia coli TG1 harboring AcrAB efflux pump by agar dilution method; summary of the method: as §3
[11] = test system: Aeromonas hydrophila subsp. hydrophila ATCC 7966; test: as §1
[12] = test system: Aeromonas hydrophila subsp. hydrophila ATCC 7966; test: as §2; summary of the method: as §3
[13] = test system: Aeromonas hydrophila subsp. hydrophila ATCC 7966; test: as §4; summary of the method: as §3
[14] = test system: Aeromonas hydrophila subsp. hydrophila ATCC 7966; test: as §5
[15] = test system: Aeromonas hydrophila subsp. hydrophila ATCC 7966; test: as §6; summary of the method: as §3
[16] = test system: Aeromonas hydrophila subsp. hydrophila ATCC 7966; test: as §7

| Compound | MIC [1] [µg/mL] | MIC [2] [µg/mL] | MIC [3] [µg/mL] | MIC [4] [µg/mL] | MIC [5] [µg/mL] | MIC [6] [µg/mL] | MIC [7] [µg/mL] | MIC [8] [µg/mL] | MIC [9] [µg/mL] | MIC [10] [µg/mL] | MIC [11] [µg/mL] | MIC [12] [µg/mL] | MIC [13] [µg/mL] | MIC [14] [µg/mL] | MIC [15] [µg/mL] | MIC [16] [µg/mL] |
| --- | --- | --- | --- | --- | --- | --- | --- | --- | --- | --- | --- | --- | --- | --- | --- | --- |
| CN(C)c1ccc2cc3ccc(N(C)C)cc3nc2c1 [ACRIDINE ORANGE] | 256 | 512 (≈ 1930 µM) | > 1020 | 256 (≈ 965 µM) | 1020 (≈ 3860 µM) | 128 (≈ 482 µM) | 128 | 256 (≈ 965 µM) | 256 | > 1020 | – | – | – | – | – | – |
| CCN1CCN(C(=O)N[C@@H](C(=O)N[C@@H]2C(=O)N3C(C(=O)O)=C(CSc4nnnn4C)CS[C@H]23)c2ccc(O)cc2)C(=O)C1=O [CEFOPERAZONE] | 0.25 | 0.25 (≈ 0.387 µM) | 0.25 (≈ 0.387 µM) | 0.06 (≈ 0.0929 µM) | 2 (≈ 3.1 µM) | 0.03 (≈ 0.0465 µM) | 0.06 | 0.06 (≈ 0.0929 µM) | 2 | 8 (≈ 12.4 µM) | – | – | – | – | – | – |
| CO/N=C(\C(=O)N[C@@H]1C(=O)N2C(C(=O)O)=C(COC(N)=O)CS[C@H]12)c1ccco1 [CEFUROXIME] | 1 | 1 (≈ 2.36 µM) | 4 (≈ 9.43 µM) | 2 (≈ 4.71 µM) | 4 (≈ 9.43 µM) | 0.5 (≈ 1.18 µM) | 0.25 | 0.25 (≈ 0.589 µM) | 4 | 8 (≈ 18.9 µM) | – | – | – | – | – | – |
| CC[C@H]1OC(=O)[C@H](C)[C@@H](O[C@H]2C[C@@](C)(OC)[C@@H](O)[C@H](C)O2)[C@H](C)[C@@H](O[C@@H]2O[C@H](C)C[C@H](N(C)C)[C@H]2O)[C@](C)(O)C[C@@H](C)C(=O)[C@H](C)[C@@H](O)[C@]1(C)O [ERYTHROMYCIN] | 2 | 16 (≈ 21.8 µM) | 64 (≈ 87.2 µM) | 32 (≈ 43.6 µM) | 64 (≈ 87.2 µM) | 1 (≈ 1.36 µM) | 1 | 8 (≈ 10.9 µM) | 2 | 128 (≈ 174 µM) | – | – | – | – | – | – |
| CC(=O)O[C@H]1C[C@@]2(C)[C@@H](C[C@@H](O)[C@H]3[C@@]4(C)CC[C@@H](O)[C@@H](C)[C@@H]4CC[C@@]32C)/C1=C(\CCC=C(C)C)C(=O)O [FUSIDIC ACID] | 2 | 128 (≈ 248 µM) | 512 (≈ 991 µM) | 128 (≈ 248 µM) | 256 (≈ 495 µM) | 2 (≈ 3.87 µM) | 1 | 64 (≈ 124 µM) | 8 | 512 (≈ 991 µM) | – | – | – | – | – | – |
| CC[n+]1c(-c2ccccc2)c2cc(N)ccc2c2ccc(N)cc21.[Br-] [HOMIDIUM BROMIDE] | 128 | 128 | 512 | 64 | 512 | 2 | 64 | 64 | 512 | 512 | – | – | – | – | – | – |
| CCC[C@@H]1C[C@@H](C(=O)N[C@@H]([C@H]2O[C@H](SC)[C@H](O)[C@@H](O)[C@H]2O)[C@@H](C)O)N(C)C1 [LINCOMYCIN] | 128 | 128 (≈ 315 µM) | 1020 (≈ 2520 µM) | 512 (≈ 1260 µM) | 256 (≈ 630 µM) | 64 (≈ 157 µM) | 64 | 64 (≈ 157 µM) | 256 | > 1020 | – | – | – | – | – | – |
| CN(C)c1ccc(O)c2c1C[C@H]1C[C@H]3[C@H](N(C)C)C(O)=C(C(N)=O)C(=O)[C@@]3(O)C(O)=C1C2=O [MINOCYCLINE] | 0.5 | 1 (≈ 2.19 µM) | 1 (≈ 2.19 µM) | 1 (≈ 2.19 µM) | 2 (≈ 4.37 µM) | 0.12 (≈ 0.262 µM) | 0.25 | 0.4 (≈ 0.874 µM) | 1 | 2 (≈ 4.37 µM) | – | – | – | – | – | – |
| CC[C@H]1NC(=O)[C@@H](NC(=O)c2ncccc2O)[C@@H](C)OC(=O)[C@H](c2ccccc2)NC(=O)[C@@H]2CC(=O)CCN2C(=O)[C@H](Cc2ccc(N(C)C)cc2)N(C)C(=O)[C@@H]2CCCN2C1=O [PRISTINAMYCIN 1A] ({Picolinoyl(3-OH)}-T[dAbu]P[NMePhe(4-NMe2)][Pip(4-oxo)][Phg]; ester 1-C) | 2 | 32 (≈ 36.9 µM) | 64 (≈ 73.8 µM) | 64 (≈ 73.8 µM) | 128 (≈ 148 µM) | 4 (≈ 4.61 µM) | 1 | 8 (≈ 9.23 µM) | 4 | 64 (≈ 73.8 µM) | – | – | – | – | – | – |
| CO[C@H]1/C=C/O[C@@]2(C)Oc3c(C)c(O)c4c(O)c(c(/C=N/N5CCN(C)CC5)c(O)c4c3C2=O)NC(=O)/C(C)=C\C=C\[C@H](C)[C@H](O)[C@@H](C)[C@@H](O)[C@@H](C)[C@H](OC(C)=O)[C@@H]1C [RIFAMPIN] | 0.06 | 2 (≈ 2.43 µM) | 16 (≈ 19.4 µM) | 8 (≈ 9.72 µM) | 4 (≈ 4.86 µM) | 8 (≈ 9.72 µM) | 0.03 | 1 (≈ 1.22 µM) | 0.12 | 16 (≈ 19.4 µM) | – | – | – | – | – | – |
| COc1cc(Cc2cnc(N)nc2N)cc(OC)c1OC [TRIMETHOPRIM] | 8 | 16 (≈ 55.1 µM) | 0.2 (≈ 0.689 µM) | 0.05 (≈ 0.172 µM) | 32 (≈ 110 µM) | 0.05 (≈ 0.172 µM) | 4 | 8 (≈ 27.6 µM) | 16 | 0.05 (≈ 0.172 µM) | – | – | – | – | – | – |
| TRIBUTYLSTANNANYL | – | – | > 1020 | 16 | – | 4 | – | – | – | > 1020 | 2 | 32 | 256 | 2 | 16 | 4 |

— ChEMBL document CHEMBL1255307, “Role of the AheABC efflux pump in Aeromonas hydrophila intrinsic multidrug resistance” (2008)
